Results reported in ChEMBL document CHEMBL2021895 (Eur J Med Chem, 2012).

Experiments:
[1] = Inhibition of sheep brain tubulin polymerization using DAPI by fluorescence assay; design: species or system Ovis aries
Outline: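 Tubulin purified by two assembly–disassembly cycles, in 0.1 M MES, 0.5 mM MgCl2, 1 mM EGTA, 1 mM GTP, pH 6.6 (about 2-3 mg/mL). Assembly followed by DAPI fluorescence at 37°C.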

HCT-116 = assay: Cytotoxicity against human HCT116 cells after 72 hrs using resazurin dye by microtiter plate fluorimeter analysis; type: functional; details: HCT-116, 72 h
MDA-MB-231 = assay: Cytotoxicity against human MDA-MB-231 cells after 72 hrs using resazurin dye by microtiter plate fluorimeter analysis; type: functional; details: MDA-MB-231, 72 h
[2] = Cytotoxicity against human H1299 cells after 72 hrs using resazurin dye by microtiter plate fluorimeter analysis; type: functional; details: NCI-H1299, 72 h
K562 = assay: Cytotoxicity against human K562 cells after 72 hrs using resazurin dye by microtiter plate fluorimeter analysis; type: functional; details: K562, 72 h

Work on `C=C(c1ccc(OC)c(O)c1)c1cc(OC)c(OC)c(OC)c1` yielded an IC50 [1] of 2200 nM, a GI50 (HCT-116) of 3 nM and a GI50 (MDA-MB-231) of 4 nM. It also gave a GI50 [2] of 3 nM and a GI50 (K562) of 5 nM.

`COc1ccc(/C=C\c2cc(OC)c(OC)c(OC)c2)cc1O` [COMBRETASTATIN A4] gave a GI50 (HCT-116) of 2 nM, a GI50 (MDA-MB-231) of 3 nM and a GI50 [2] of 5 nM. For the same compound, the GI50 (K562) was 4 nM.
